Data published in ChEMBL document CHEMBL1126061, “Cyclic RGD peptide analogues as antiplatelet antithrombotics” (J Med Chem, 1992).
*1 amine or outer side, *2 acyl side, *3 side chain or, on linkers, in order; H or OH if unused. Where a SMILES comes first, the peptide text is derived from it. Bridges are numbered along the chain shown (N, C = ends). [ ]: non-standard residue; d: D form. Cys(O)(CH2CO) = O=C([C@H](C[S+]([O-])CC(=O)[*:3])N[*:1])[*:2]

Assays:
Assay type in all cases: protein-complex assay
[1] = target: T1, Integrin alpha-IIb/beta-3 (Homo sapiens, UniProt P05106+P08514); test: The compound was tested for the inhibition of fibrinogen receptor
T1 sequence (P05106 27-788 limits assumed): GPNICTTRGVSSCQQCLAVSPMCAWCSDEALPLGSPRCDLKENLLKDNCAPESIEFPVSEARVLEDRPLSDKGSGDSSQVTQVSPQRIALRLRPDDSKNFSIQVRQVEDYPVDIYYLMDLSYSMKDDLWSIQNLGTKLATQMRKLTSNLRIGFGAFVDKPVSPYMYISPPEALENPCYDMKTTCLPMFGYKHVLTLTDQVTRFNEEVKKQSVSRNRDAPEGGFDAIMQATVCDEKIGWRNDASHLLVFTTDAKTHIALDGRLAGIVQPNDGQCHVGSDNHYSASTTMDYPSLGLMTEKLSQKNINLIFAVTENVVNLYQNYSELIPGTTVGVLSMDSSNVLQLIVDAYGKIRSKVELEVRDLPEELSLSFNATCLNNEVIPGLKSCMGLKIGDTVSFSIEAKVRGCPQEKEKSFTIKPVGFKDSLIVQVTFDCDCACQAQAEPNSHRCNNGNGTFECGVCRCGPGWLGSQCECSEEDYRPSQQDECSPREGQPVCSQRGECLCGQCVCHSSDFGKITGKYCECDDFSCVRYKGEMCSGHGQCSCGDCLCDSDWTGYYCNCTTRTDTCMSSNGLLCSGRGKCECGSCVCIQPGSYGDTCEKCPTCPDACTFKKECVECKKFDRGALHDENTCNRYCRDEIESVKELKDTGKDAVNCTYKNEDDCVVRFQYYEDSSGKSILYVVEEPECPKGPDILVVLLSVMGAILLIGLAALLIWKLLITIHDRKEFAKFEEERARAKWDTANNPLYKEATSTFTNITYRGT
T1 sequence (P08514 32-887 limits assumed): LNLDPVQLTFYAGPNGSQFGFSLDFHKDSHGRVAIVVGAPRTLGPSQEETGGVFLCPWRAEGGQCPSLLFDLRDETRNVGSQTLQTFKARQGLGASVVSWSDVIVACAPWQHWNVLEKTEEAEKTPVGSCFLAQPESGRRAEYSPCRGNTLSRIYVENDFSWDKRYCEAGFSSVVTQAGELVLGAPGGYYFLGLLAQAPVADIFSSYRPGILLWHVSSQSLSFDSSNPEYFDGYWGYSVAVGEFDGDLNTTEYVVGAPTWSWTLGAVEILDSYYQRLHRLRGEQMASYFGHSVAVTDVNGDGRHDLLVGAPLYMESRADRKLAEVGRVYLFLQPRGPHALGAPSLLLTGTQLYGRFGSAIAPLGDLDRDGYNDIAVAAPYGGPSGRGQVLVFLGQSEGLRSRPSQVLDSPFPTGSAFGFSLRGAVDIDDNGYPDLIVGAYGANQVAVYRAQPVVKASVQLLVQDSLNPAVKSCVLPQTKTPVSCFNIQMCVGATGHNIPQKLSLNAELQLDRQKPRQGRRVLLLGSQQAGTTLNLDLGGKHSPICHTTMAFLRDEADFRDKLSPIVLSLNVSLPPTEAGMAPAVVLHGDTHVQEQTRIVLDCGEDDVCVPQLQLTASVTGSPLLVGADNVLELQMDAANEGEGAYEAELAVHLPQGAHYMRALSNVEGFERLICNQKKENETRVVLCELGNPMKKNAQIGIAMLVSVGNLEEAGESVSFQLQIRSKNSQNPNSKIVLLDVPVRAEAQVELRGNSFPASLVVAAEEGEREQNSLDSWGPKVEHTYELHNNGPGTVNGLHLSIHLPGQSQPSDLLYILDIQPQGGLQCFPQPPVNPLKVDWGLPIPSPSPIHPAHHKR
T1 sequence (P08514 891-1039 limits assumed): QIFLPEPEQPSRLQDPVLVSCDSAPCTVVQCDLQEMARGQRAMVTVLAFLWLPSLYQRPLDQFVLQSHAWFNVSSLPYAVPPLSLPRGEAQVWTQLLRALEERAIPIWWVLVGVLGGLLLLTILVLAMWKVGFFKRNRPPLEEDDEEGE
How it was run: (§1)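 Solid-phase ELISA: human fibrinogen (10 µg/mL) coated, BSA-blocked; samples plus purified human platelet GPIIbIIIa (40 µg/mL) incubated 1 h at room temperature. Bound receptor detected with anti-GPIIbIIIa antibody AP3 (1 µg/mL, 1 h), then goat anti-mouse HRP (1 h); OPD/H2O2 at pH 5, stopped with H2SO4, absorbance 492-405 nm. IC50 from four-parameter fit; n ≥ 3.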

[2] = target: T1, Integrin alpha-IIb/beta-3; test: Inhibition of Fibrinogen binding to Fibrinogen receptor; how it was run: as §1
[3] = target: T1, Integrin alpha-IIb/beta-3; test: Inhibition of Fibrinogen receptor; how it was run: as §1

Row | SMILES | IC50 [1] | IC50 [2] | IC50 [3]
1 | N=C(N)NCCC[C@@H]1NC(=O)[C@@H](CO)NC(=O)CSC[C@@H](C(=O)O)NC(=O)[C@H](CC(=O)O)NC(=O)CNC1=O | 22 nM |  | 
2 | CCCC1SC[C@@H](C(=O)O)NC(=O)[C@H](CC(=O)O)NC(=O)CNC(=O)[C@H](CCCNC(=N)N)NC(=O)CNC1=O (stereo in doubt; 23A) | 21 nM |  | 
3 | N=C(N)NCCC[C@@H]1NC(=O)[C@@H](CCCCN)NC(=O)CSC[C@@H](C(=O)O)NC(=O)[C@H](CC(=O)O)NC(=O)CNC1=O | 20 nM |  | 
4 | N=C(N)NCCC[C@@H]1NC(=O)[C@H](CCC(N)=O)NC(=O)CSC[C@@H](C(=O)O)NC(=O)[C@H](CC(=O)O)NC(=O)CNC1=O | 43 nM |  | 
5 | N=C(N)NCCC[C@@H]1NC(=O)[C@H](CCCCN)NC(=O)C[S+]([O-])C[C@@H](C(=O)O)NC(=O)[C@H](CC(=O)O)NC(=O)CNC1=O (some centres undefined) (KRGD[Cys(O)(CH2CO)]-OH; lactam N-5) | 2.6 nM | 14 nM | 
6 | N=C(N)NCCC[C@H](N)C(=O)NCC(=O)N[C@@H](CC(=O)O)C(=O)N[C@@H](Cc1ccccc1)C(=O)O (H-RGDF-OH) |  |  | 31 nM
7 | N=C(N)NCCC[C@@H]1NC(=O)CNC(=O)C(c2ccccc2C(F)(F)F)SC[C@@H](C(=O)O)NC(=O)[C@H](CC(=O)O)NC(=O)CNC1=O (stereo in doubt; 20A) | 23 nM |  | 
8 | CC(=O)NCC(=O)N[C@@H](CCCNC(=N)N)C(=O)NCC(=O)N[C@@H](CC(=O)O)C(=O)N[C@H](C(N)=O)C(C)C (Ac-GRGDV-NH2) | 434 nM |  | 
9 | CC(C)(C)C[C@H]1NC(=O)CSC[C@@H](C(=O)O)NC(=O)[C@H](CC(=O)O)NC(=O)CNC(=O)[C@H](CCCN=C(N)N)NC1=O | 22 nM |  | 
10 | NCC(=O)N[C@@H](CCCN=C(N)N)C(=O)NCC(=O)N[C@@H](CC(=O)O)C(=O)N[C@@H](Cc1ccc(O)cc1)C(=O)O (H-GRGDY-OH) | 240 nM |  | 
11 | N=C(N)NCCC[C@@H]1NC(=O)CNC(=O)C(c2cccc(C(F)(F)F)c2)SC[C@@H](C(=O)O)NC(=O)[C@H](CC(=O)O)NC(=O)CNC1=O (stereo in doubt; 24A) | 35 nM |  | 
12 | CCC1SC[C@@H](C(=O)O)NC(=O)[C@H](CC(=O)O)NC(=O)CNC(=O)[C@H](CCCN=C(N)N)NC(=O)CNC1=O (stereo in doubt; 25A) | 20 nM |  | 
13 | CC(C)[C@H](NC(=O)[C@H](CC(=O)O)NC(=O)CNC(=O)[C@H](CCCN=C(N)N)NC(=O)CN)C(=O)O (H-GRGDV-OH) | 30 nM |  | 
14 | N=C(N)NCCC[C@@H]1NC(=O)CNC(=O)[C@@H](Cc2ccccc2)SC[C@@H](C(=O)O)NC(=O)[C@H](CC(=O)O)NC(=O)CNC1=O | 29 nM |  | 
15 | N=C(N)NCCC[C@@H]1NC(=O)[C@H](Cc2ccc(O)cc2)NC(=O)C[S+]([O-])C[C@@H](C(=O)O)NC(=O)[C@H](CC(=O)O)NC(=O)CNC1=O (stereo in doubt; 70B) | 4.8 nM |  | 
16 | C[C@@H](O)[C@@H]1NC(=O)C[S+]([O-])C[C@@H](C(=O)O)NC(=O)[C@H](CC(=O)O)NC(=O)CNC(=O)[C@H](CCCN=C(N)N)NC1=O (stereo in doubt; 71B) | 10 nM |  | 
17 | N=C(N)NCCC[C@@H]1NC(=O)[C@@H](CC(=O)O)NC(=O)CSC[C@@H](C(=O)O)NC(=O)[C@H](CC(=O)O)NC(=O)CNC1=O | 500 nM |  | 
18 | N=C(N)NCCC[C@@H]1NC(=O)[C@@H](Cc2ccc(O)cc2)NC(=O)CSC[C@@H](C(=O)O)NC(=O)[C@H](CC(=O)O)NC(=O)CNC1=O ({CH2CO}-[dY]RGDC-OH; thioether N-5) | 20 nM |  | 
19 | N=C(N)NCCC[C@@H]1NC(=O)CNC(=O)CS(=O)(=O)C[C@@H](C(=O)O)NC(=O)[C@H](CC(=O)O)NC(=O)CNC1=O | 18 nM |  | 
20 | N=C(N)NCCC[C@@H]1NC(=O)[C@H](CO)NC(=O)C[S+]([O-])C[C@@H](C(=O)O)NC(=O)[C@H](CC(=O)O)NC(=O)CNC1=O (some centres undefined) (SRGD[Cys(O)(CH2CO)]-OH; lactam N-5) | 8 nM | 50 nM | 
21 | N=C(N)NCCC[C@@H]1NC(=O)c2cccc(c2)CSC[C@@H](C(=O)O)NC(=O)[C@H](CC(=O)O)NC(=O)CNC1=O | 19 nM |  | 
22 | N=C(N)NCCC[C@@H]1NC(=O)CSC[C@@H](C(=O)O)NC(=O)[C@H](CC(=O)O)NC(=O)CNC1=O ({CH2CO}-RGDC-OH; thioether N-4) | 132 nM |  | 

The remaining lines, values ahead:

Row | IC50 [1] | IC50 [2] | IC50 [3] | SMILES
23 | 6.6 nM | 16 nM |  | N=C(N)NCCC[C@@H]1NC(=O)[C@H](Cc2ccccc2)NC(=O)C[S+]([O-])C[C@@H](C(=O)O)NC(=O)[C@H](CC(=O)O)NC(=O)CNC1=O (some centres undefined)
24 | 12 nM |  |  | N=C(N)NCCC[C@@H]1NC(=O)CCNC(=O)CSC[C@@H](C(=O)O)NC(=O)[C@H](CC(=O)O)NC(=O)CNC1=O
25 | 6 nM |  |  | CC[C@H](C)[C@@H]1NC(=O)CSC[C@@H](C(=O)O)NC(=O)[C@H](CC(=O)O)NC(=O)CNC(=O)[C@H](CCCN=C(N)N)NC1=O
26 | 1.4 nM |  |  | N=C(N)NCCC[C@@H]1NC(=O)CNC(=O)C(c2cccc3ccccc23)SC[C@@H](C(=O)O)NC(=O)[C@H](CC(=O)O)NC(=O)CNC1=O (stereo in doubt; 17B)
27 | 3.9 nM | 25 nM |  | CC(C)C[C@@H]1NC(=O)C[S+]([O-])C[C@@H](C(=O)O)NC(=O)[C@H](CC(=O)O)NC(=O)CNC(=O)[C@H](CCCN=C(N)N)NC1=O (some centres undefined) (LRGD[Cys(O)(CH2CO)]-OH; lactam N-5)
28 | 4.7 nM |  |  | C[C@@H]1NC(=O)C[S+]([O-])C[C@@H](C(=O)O)NC(=O)[C@H](CC(=O)O)NC(=O)CNC(=O)[C@H](CCCN=C(N)N)NC1=O (stereo in doubt; 68B)
29 | 7 nM |  |  | N=C(N)NCCC[C@@H]1NC(=O)[C@H](Cc2ccccc2)NC(=O)CSC[C@@H](C(=O)O)NC(=O)[C@H](CC(=O)O)NC(=O)CNC1=O
30 | 2.9 nM | 4.5 nM |  | CC(C)[C@@H]1NC(=O)C[S+]([O-])C[C@@H](C(=O)O)NC(=O)[C@H](CC(=O)O)NC(=O)CNC(=O)[C@H](CCCNC(=N)N)NC1=O (some centres undefined) (VRGD[Cys(O)(CH2CO)]-OH; lactam N-5)
31 | 1.3 nM |  |  | C[C@@H](O)[C@@H]1NC(=O)CSC[C@@H](C(=O)O)NC(=O)[C@H](CC(=O)O)NC(=O)CNC(=O)[C@H](CCCN=C(N)N)NC1=O
32 | 1.4 nM |  |  | N=C(N)NCCC[C@@H]1NC(=O)CNC(=O)C[S+]([O-])C[C@@H](C(=O)O)NC(=O)[C@H](CC(=O)O)NC(=O)CNC1=O (stereo in doubt; 66A)
33 | 5.3 nM |  |  | N=C(N)NCCC[C@@H]1NC(=O)CNC(=O)C(c2cccc3ccccc23)SC[C@@H](C(=O)O)NC(=O)[C@H](CC(=O)O)NC(=O)CNC1=O (stereo in doubt; 17A)
34 | 4.7 nM |  |  | N=C(N)NCCC[C@@H]1NC(=O)[C@H](CCC(=O)O)NC(=O)C[S+]([O-])C[C@@H](C(=O)O)NC(=O)[C@H](CC(=O)O)NC(=O)CNC1=O (stereo in doubt; 73A)
35 | 17 nM |  |  | CC(C)[C@H]1NC(=O)CSC[C@@H](C(=O)O)NC(=O)[C@H](CC(=O)O)NC(=O)CNC(=O)[C@H](CCCNC(=N)N)NC1=O
36 | 2.5 nM |  |  | C[C@@H]1NC(=O)CSC[C@@H](C(=O)O)NC(=O)[C@H](CC(=O)O)NC(=O)CNC(=O)[C@H](CCCNC(=N)N)NC1=O ({CH2CO}-ARGDC-OH; thioether N-5)
37 | 2.7 nM |  |  | N=C(N)NCCC[C@@H]1NC(=O)CNC(=O)C(c2ccccc2C(F)(F)F)SC[C@@H](C(=O)O)NC(=O)[C@H](CC(=O)O)NC(=O)CNC1=O (stereo in doubt; 20B)
38 | 4.2 nM |  |  | N=C(N)NCCC[C@@H]1NC(=O)CNC(=O)CSC[C@@H](C(=O)O)NC(=O)[C@H](CC(=O)O)NC(=O)CNC1=O ({CH2CO}-GRGDC-OH; thioether N-5)
39 | 6 nM |  |  | CCC1SC[C@@H](C(=O)O)NC(=O)[C@H](CC(=O)O)NC(=O)CNC(=O)[C@H](CCCN=C(N)N)NC(=O)CNC1=O (stereo in doubt; 25B)
40 | 4 nM |  |  | CSCC[C@@H]1NC(=O)CSC[C@@H](C(=O)O)NC(=O)[C@H](CC(=O)O)NC(=O)CNC(=O)[C@H](CCCNC(=N)N)NC1=O
41 | 1 nM |  |  | N=C(N)NCCC[C@@H]1NC(=O)[C@@H]2CCCN2C(=O)CSC[C@@H](C(=O)O)NC(=O)[C@H](CC(=O)O)NC(=O)CNC1=O ({CH2CO}-PRGDC-OH; thioether N-5)
42 | 6.8 nM |  |  | N=C(N)NCCC[C@@H]1NC(=O)[C@@H](Cc2c[nH]cn2)NC(=O)CSC[C@@H](C(=O)O)NC(=O)[C@H](CC(=O)O)NC(=O)CNC1=O
43 | 4 nM |  |  | N=C(N)NCCC[C@@H]1NC(=O)[C@H](Cc2c[nH]c3ccccc23)NC(=O)CSC[C@@H](C(=O)O)NC(=O)[C@H](CC(=O)O)NC(=O)CNC1=O
44 | 5.6 nM | 33 nM |  | N=C(N)NCCC[C@@H]1NC(=O)[C@@H](Cc2ccccc2)NC(=O)C[S+]([O-])C[C@@H](C(=O)O)NC(=O)[C@H](CC(=O)O)NC(=O)CNC1=O (some centres undefined)
45 | 11.5 nM |  |  | N=C(N)NCCC[C@@H]1NC(=O)CNC(=O)C(c2ccc3ccccc3c2)SC[C@@H](C(=O)O)NC(=O)[C@H](CC(=O)O)NC(=O)CNC1=O (stereo in doubt; 21A)
46 | 3 nM |  |  | N=C(N)NCCC[C@@H]1NC(=O)[C@H](Cc2cnc[nH]2)NC(=O)CSC[C@@H](C(=O)O)NC(=O)[C@H](CC(=O)O)NC(=O)CNC1=O
47 | 5.6 nM |  |  | NCCC[C@@H]1NC(=O)CSC[C@@H](C(=O)O)NC(=O)[C@H](CC(=O)O)NC(=O)CNC(=O)[C@H](CCCN=C(N)N)NC1=O
48 | 14 nM |  |  | N=C(N)NCCC[C@@H]1NC(=O)CNC(=O)[C@H](Cc2ccccc2)SC[C@@H](C(=O)O)NC(=O)[C@H](CC(=O)O)NC(=O)CNC1=O
